From ChEMBL document CHEMBL1137855, “Synthesis and biological evaluation of taxinine analogues as orally active multidrug resistance reversal agents in cancer” (Bioorg Med Chem Lett, 2004)

Columns and labels:
Format in all cases: functional, cell-based
[1] = biological target: ATP-dependent translocase ABCB1 (Homo sapiens, UniProt P08183); test: TP_TRANSPORTER: drug resistance (vincristine) in MDR KB/V cells
How it was run: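 Fold reversal in KB/V cells from MTT vincristine IC50s measured with and without the reversing agent (5 or 10 μM). The ratio is defined as the vincristine IC50 […].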

KB 3-1 [2] = test: inhibitory concentration against human MDR KB/V cell line in presence of compound 9 at 5 uM
How it was run: (§1)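 Vincristine cytotoxicity in P-gp-overexpressing MDR KB/V cells, alone or with a reversing agent at the stated level (5 or 10 μM). MTT colorimetric assay in 96-well plates measured cell survival. IC50 is the vincristine concentration (nM) that inhibited cell growth by 50%.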

KB 3-1 [3] = test: inhibitory concentration against human MDR KB/V cell line in presence of compound 9 at 10 uM; how it was run: as §1
KB 3-1 [4] = test: inhibitory concentration against human MDR KB/V cell line; how it was run: as §1
KB 3-1 [5] = test: inhibitory concentration against human MDR KB/V cell line in presence of compound 8 at 5 uM; how it was run: as §1
KB 3-1 [6] = test: inhibitory concentration against human MDR KB/V cell line in presence of compound 8 at 10 uM; how it was run: as §1
KB 3-1 [7] = test: inhibitory concentration against human MDR KB/V cell line in presence of compound 10 at 5 uM; how it was run: as §1
KB 3-1 [8] = test: inhibitory concentration against human MDR KB/V cell line in presence of compound 10 at 10 uM; how it was run: as §1
KB 3-1 [9] = test: inhibitory concentration against human MDR KB/V cell line in presence of compound verapamil at 10 uM; how it was run: as §1
KB 3-1 [10] = test: inhibitory concentration against human MDR KB/V cell line in presence of compound Taxinine at 10 uM; how it was run: as §1

Sequence of ATP-dependent translocase ABCB1 (P08183 whole entry): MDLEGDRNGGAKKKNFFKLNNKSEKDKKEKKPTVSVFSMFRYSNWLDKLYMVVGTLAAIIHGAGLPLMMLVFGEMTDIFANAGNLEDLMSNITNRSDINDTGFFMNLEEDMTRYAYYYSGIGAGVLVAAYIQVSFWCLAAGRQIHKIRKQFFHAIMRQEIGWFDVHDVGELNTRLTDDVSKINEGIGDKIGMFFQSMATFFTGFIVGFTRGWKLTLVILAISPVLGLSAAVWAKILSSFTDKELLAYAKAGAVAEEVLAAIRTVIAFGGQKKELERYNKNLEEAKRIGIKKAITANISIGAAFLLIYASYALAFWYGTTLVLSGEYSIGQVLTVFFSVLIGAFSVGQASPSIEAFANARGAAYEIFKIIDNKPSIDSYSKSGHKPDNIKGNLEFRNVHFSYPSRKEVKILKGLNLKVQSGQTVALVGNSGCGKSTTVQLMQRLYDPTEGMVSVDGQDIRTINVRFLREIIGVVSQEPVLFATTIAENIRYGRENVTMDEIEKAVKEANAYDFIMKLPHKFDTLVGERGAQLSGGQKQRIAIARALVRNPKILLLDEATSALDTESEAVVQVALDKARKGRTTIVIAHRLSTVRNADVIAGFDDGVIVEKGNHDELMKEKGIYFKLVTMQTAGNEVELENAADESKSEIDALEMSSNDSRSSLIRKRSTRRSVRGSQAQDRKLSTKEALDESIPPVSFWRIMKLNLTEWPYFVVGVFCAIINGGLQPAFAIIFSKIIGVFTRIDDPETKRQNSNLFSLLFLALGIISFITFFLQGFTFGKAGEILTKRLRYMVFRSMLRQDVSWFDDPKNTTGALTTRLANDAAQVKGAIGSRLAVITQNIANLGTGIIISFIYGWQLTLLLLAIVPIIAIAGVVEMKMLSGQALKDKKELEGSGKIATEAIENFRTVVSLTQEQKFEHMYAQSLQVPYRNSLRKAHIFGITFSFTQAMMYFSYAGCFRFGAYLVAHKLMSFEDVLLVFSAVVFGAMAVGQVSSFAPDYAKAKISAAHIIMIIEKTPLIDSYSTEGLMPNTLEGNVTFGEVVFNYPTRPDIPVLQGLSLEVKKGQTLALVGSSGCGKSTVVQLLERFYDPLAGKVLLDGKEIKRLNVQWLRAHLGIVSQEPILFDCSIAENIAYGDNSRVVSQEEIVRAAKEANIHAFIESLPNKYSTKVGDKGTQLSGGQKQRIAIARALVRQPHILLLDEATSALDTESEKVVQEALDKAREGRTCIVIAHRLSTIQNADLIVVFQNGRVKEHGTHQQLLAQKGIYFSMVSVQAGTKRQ

C=C1[C@@H](OC(=O)CCc2ccccc2)CC[C@@]2(C)C[C@H](OC(C)=O)C3=C(C)C(=O)C[C@@H]([C@@H](OC(C)=O)[C@H]12)C3(C)C
Activity [1]: inhibitor [+]

C=C1[C@@H](OC(=O)CCc2ccccc2)CC[C@@]2(C)C[C@H](OC(C)=O)C3=C(C)C(=O)C[C@@H]([C@@H](OC(C)=O)[C@H]12)C3(C)C.CC[C@]1(O)CC2CN(CCc3c([nH]c4ccccc34)[C@@](C(=O)OC)(c3cc4c(cc3OC)N(C=O)C3C45CCN4CC=C[C@@](CC)(C(OC(C)=O)[C@]3(O)C(=O)OC)[C@H]45)C2)C1 (stereo not given in full)
IC50 (KB 3-1 [2]): 19.4 nM | IC50 (KB 3-1 [3]): 2.8 nM

CC[C@]1(O)C[C@H]2CN(CCc3c([nH]c4ccccc34)[C@@](C(=O)OC)(c3cc4c(cc3OC)N(C=O)[C@H]3[C@@](O)(C(=O)OC)[C@H](OC(C)=O)[C@]5(CC)C=CCN6CC[C@]43[C@@H]65)C2)C1 [VINCRISTINE]
IC50 (KB 3-1 [4]): 1230 nM

C=C1[C@@H](OC(=O)Cc2ccccc2)CC[C@@]2(C)C[C@H](OC(C)=O)C3=C(C)C(=O)C[C@@H]([C@@H](OC(C)=O)[C@H]12)C3(C)C.CC[C@]1(O)CC2CN(CCc3c([nH]c4ccccc34)[C@@](C(=O)OC)(c3cc4c(cc3OC)N(C=O)C3C45CCN4CC=C[C@@](CC)(C(OC(C)=O)[C@]3(O)C(=O)OC)[C@H]45)C2)C1 (stereo not given in full)
IC50 (KB 3-1 [5]): 218 nM | IC50 (KB 3-1 [6]): 7.3 nM

C=C1[C@@H](OC(=O)Cc2cc(OC)ccc2OC)CC[C@@]2(C)C[C@H](OC(C)=O)C3=C(C)C(=O)C[C@@H]([C@@H](OC(C)=O)[C@H]12)C3(C)C.CC[C@]1(O)CC2CN(CCc3c([nH]c4ccccc34)[C@@](C(=O)OC)(c3cc4c(cc3OC)N(C=O)C3C45CCN4CC=C[C@@](CC)(C(OC(C)=O)[C@]3(O)C(=O)OC)[C@H]45)C2)C1 (stereo not given in full)
IC50 (KB 3-1 [7]): 325 nM | IC50 (KB 3-1 [8]): 8.93 nM

CC[C@]1(O)CC2CN(CCc3c([nH]c4ccccc34)[C@@](C(=O)OC)(c3cc4c(cc3OC)N(C=O)C3C45CCN4CC=C[C@@](CC)(C(OC(C)=O)[C@]3(O)C(=O)OC)[C@H]45)C2)C1.COc1ccc(CCN(C)CCCC(C#N)(c2ccc(OC)c(OC)c2)C(C)C)cc1OC (stereo not given in full)
IC50 (KB 3-1 [9]): 18.1 nM

C=C1C2[C@H](C(C)=O)[C@@H]3CCC(=O)C(C)=C([C@@H](C(C)=O)[C@H](C(C)=O)[C@]2(C)CC[C@@H]1OC(=O)/C=C/c1ccccc1)C3(C)C.CC[C@]1(O)CC2CN(CCc3c([nH]c4ccccc34)[C@@](C(=O)OC)(c3cc4c(cc3OC)N(C=O)C3C45CCN4CC=C[C@@](CC)(C(OC(C)=O)[C@]3(O)C(=O)OC)[C@H]45)C2)C1 (stereo not given in full)
IC50 (KB 3-1 [10]): 124 nM
